Experimental data published in ChEMBL document CHEMBL1127414 (J Med Chem, 1994).
Values after ≈ are worked out from the molar mass of the structure shown. Blank lines part the entries; values can stand above or below the compound they belong to.

Key:
[1] = system: HepG2; assay: Concentration required to inhibit cholesterol synthesis in Hep G2 cells; format: functional, cell-based; conditions: Homo sapiens
In short: (§1)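 Hep G2 cells held 2 days in lipoprotein-depleted FBS to stimulate sterol synthesis, then given inhibitor in serum-free medium for 2 h. 15 μCi [5-3H]mevalonate (0.2 mCi/mmol) added for 1 h. Cells washed and saponified, and radioactivity counted by scintillation.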

[2] = system: HepG2; assay: Concentration required to inhibit cholesterol synthesis in Hep G2 cells relative to control (IC50 of L-694,599); format: functional, Homo sapiens; in short: as §1
[3] = system: Mus musculus; assay: Ability to inhibit the incorporation of [5-3H]-mevalonolactone into cholesterol by in vivo mouse assay by peroral administration at a dose of 24 mg/kg; format: functional; conditions: route oral
In short: (§2)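 Female Swiss Webster mice (~25 g), six per group, dosed po by gavage with inhibitor suspended in 5% emulphor. 30 min later, 0.5 μCi/mouse [5-3H]mevalonolactone in saline given sc. Livers removed 30 min after that and saponified in KOH/EtOH overnight at 55 °C, then petroleum-ether extracted. Nonsaponifiable dpm counted. Compounds first tested at a single dose (typically 12 or 24 mg/kg).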

[4] = biological target: T1, Squalene synthase (Rattus norvegicus, UniProt Q02769); assay: Tested for inhibition against squalene synthase enzyme in rat liver
T1 sequence (Q02769 whole entry): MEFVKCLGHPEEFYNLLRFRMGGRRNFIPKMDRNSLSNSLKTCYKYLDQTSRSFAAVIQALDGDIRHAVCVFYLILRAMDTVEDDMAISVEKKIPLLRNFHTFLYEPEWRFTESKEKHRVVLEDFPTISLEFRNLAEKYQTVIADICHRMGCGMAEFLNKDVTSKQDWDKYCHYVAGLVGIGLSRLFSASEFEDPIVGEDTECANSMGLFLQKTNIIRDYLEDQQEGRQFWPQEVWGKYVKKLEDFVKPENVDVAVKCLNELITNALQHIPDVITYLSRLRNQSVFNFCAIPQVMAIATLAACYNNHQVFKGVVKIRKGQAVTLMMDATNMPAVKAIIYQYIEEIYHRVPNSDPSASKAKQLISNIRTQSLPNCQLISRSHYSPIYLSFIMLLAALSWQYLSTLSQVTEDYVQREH

[5] = biological target: T2, Squalene synthase (Rattus norvegicus) (UniProt Q02769); assay: concentration required to inhibit rat liver squalene synthase enzyme relative to control (L-694,599)
T2 sequence (whole entry): T1 sequence (Q02769 whole entry)
In short: (§3)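 Enzyme from rat liver. […] Inhibitors added in DMSO (0.3% final) as 3-fold serial dilutions, usually up to 30 ng/mL (about 40 nM). IC50 read from % inhibition vs log concentration.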

[6] = system: Mus musculus; assay: Tested for its ability to inhibit the incorporation of [5-3H]-mevalonolactone into cholesterol by in vivo mouse assay by peroral administration at a dose of 40 mg/kg; format: functional; conditions: route oral; in short: as §2
[7] = system: Mus musculus; assay: Tested for its ability to inhibit the incorporation of [5-3H]-mevalonolactone into cholesterol by in vivo mouse assay by peroral administration at a dose of 12 mg/kg; format: functional; conditions: route oral; in short: as §2
[8] = biological target: T3, Squalene synthase (Mus musculus) (UniProt P53798); assay: Tested for the effective dose required for the incorporation of [5-3H]-mevalonolactone into cholesterol by in vivo mouse assay by peroral administration; format: functional, organism-based; in short: as §2
T3 sequence (whole entry): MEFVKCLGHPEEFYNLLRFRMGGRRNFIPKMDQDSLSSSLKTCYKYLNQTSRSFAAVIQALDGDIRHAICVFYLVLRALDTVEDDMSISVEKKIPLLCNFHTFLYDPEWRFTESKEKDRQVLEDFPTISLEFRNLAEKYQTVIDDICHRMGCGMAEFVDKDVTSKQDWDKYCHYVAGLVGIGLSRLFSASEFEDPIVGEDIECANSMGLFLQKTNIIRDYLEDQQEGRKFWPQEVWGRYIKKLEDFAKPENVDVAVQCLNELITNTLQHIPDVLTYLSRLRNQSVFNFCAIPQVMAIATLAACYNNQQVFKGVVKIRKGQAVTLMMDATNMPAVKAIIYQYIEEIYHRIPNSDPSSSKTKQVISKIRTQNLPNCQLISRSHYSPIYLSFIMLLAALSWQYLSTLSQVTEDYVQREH

[9] = biological target: T1, Squalene synthase; assay: Concentration required for inhibition of rat liver squalene synthase enzyme at 161 nM; Not active
[10] = biological target: T2, Squalene synthase (Rattus norvegicus); assay: Concentration required to inhibit rat liver squalene synthase enzyme relative to control (L-694,599); in short: as §3
[11] = system: Aspergillus fumigatus; assay: Concentration required to inhibit growth of MF 4839 strain of Aspergillus fumigatus; format: functional
In short: (§4)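 Broth microdilution against a panel of clinically relevant fungal strains. Read-out was the minimum fungicidal concentration in μg/mL.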

[12] = system: Candida parapsilosis; assay: Concentration required to inhibit growth of MY 1010 strain of Candida parapsilosis; format: functional; conditions: Lodderomyces parapsilosis; in short: as §4
[13] = system: Candida albicans; assay: Concentration required to inhibit growth of MY 1055 strain of Candida albicans; format: functional; in short: as §4
[14] = system: Candida albicans; assay: Concentration required to inhibit growth of MY 1750 strain of Candida albicans; format: functional; in short: as §4
[15] = system: Candida tropicalis; assay: Concentration required to inhibit growth of MY 1012 strain of Candida tropicalis; format: functional; in short: as §4
[16] = system: Cryptococcus neoformans; assay: Concentration required to inhibit growth of MY 1051 strain of Cryptococcus neoformans; format: functional; in short: as §4
[17] = system: Cryptococcus neoformans; assay: Concentration required to inhibit growth of MY 2061 strain of Cryptococcus neoformans; format: functional; in short: as §4
[18] = system: squalene synthase (Saccharomyces cerevisiae); assay: compound required to inhibit 50% activity of yeast squalene synthase enzyme relative to control (L-694,599).
[19] = system: Trichophyton benhamiae; assay: Concentration required to inhibit growth of MF 4864 strain of Trichophyton mentagrophytes; format: functional, Arthroderma benhamiae; in short: as §4

SMILES: C=C(CCC12OC(C(=O)O)C(O)(C(=O)O)C(C(=O)O)(O1)[C@H](OC(=O)CCC(=O)O)[C@H]2O)[C@@H](OC(C)=O)[C@H](C)Cc1ccccc1 (some centres undefined)
inhibition in vivo at 12 mg/kg [7]: -20% | ED50 [8]: > 12 mg/kg | IC50 [9]: Not Active

SMILES: CCCC(=O)O[C@@H]1[C@@H](O)C2(CCCCc3ccccc3)OC(C(=O)O)C(O)(C(=O)O)C1(C(=O)O)O2 (some centres undefined)
inhibition in vivo at 12 mg/kg [7]: 5% | IC50 [4]: > 3000 nM | Relative activity [10]: 0

SMILES: C=C(CCC12OC(C(=O)O)C(OCCC)(C(=O)O)C(C(=O)O)(O1)[C@H](O)[C@H]2O)[C@@H](OC(C)=O)[C@H](C)Cc1ccccc1 (some centres undefined)
IC50 [9]: Not Active

SMILES: C=C(CCC12OC(C(=O)O)C(O)(C(=O)O)C(C(=O)O)(O1)[C@H](OC(=O)CCCN)[C@H]2O)[C@@H](OC(C)=O)[C@H](C)Cc1ccccc1 (some centres undefined)
inhibition in vivo at 12 mg/kg [7]: 0% | ED50 [8]: > 12 mg/kg | IC50 [9]: Not Active

SMILES: C=C(CCC12OC(C(=O)O)C(O)(C(=O)O)C(C(=O)O)(O1)[C@H](OC(=O)OCCCCCCCCCCCOc1ccccc1)[C@H]2O)[C@@H](OC(C)=O)[C@H](C)Cc1ccccc1 (some centres undefined)
MFC [11]: 0.15 µg/mL (≈ 0.181 µM) | MFC [12]: 4 µg/mL (≈ 4.83 µM) | MFC [13]: > 128 µg/mL | MFC [14]: 0.5 µg/mL (≈ 0.603 µM) | MFC [15]: 0.5 µg/mL (≈ 0.603 µM) | MFC [16]: 8 µg/mL (≈ 9.65 µM) | MFC [17]: 16 µg/mL (≈ 19.3 µM) | IC50 [1]: 2400 nM | Relative activity [2]: 3.46 | inhibition in vivo at 40 mg/kg [6]: 12% | IC50 [4]: 0.04 nM | Relative activity [5]: 3 | Relative activity [18]: 6.07

Now from value to compound, other results behind:

IC50 [1]: 1300 nM | IC50 [4]: 0.07 nM | Relative activity [5]: 1.71
SMILES: C=C(CCC12OC(C(=O)O)C(O)(C(=O)O)C(C(=O)O)(O1)[C@H](OC(=O)NCCCCCCCCCCCOc1ccccc1)[C@H]2O)[C@@H](OC(C)=O)[C@H](C)Cc1ccccc1 (some centres undefined)
Relative activity [2]: 0.64 | inhibition in vivo at 24 mg/kg [3]: 56%

IC50 [1]: 1500 nM | IC50 [4]: 0.09 nM | Relative activity [5]: 1.26
SMILES: C=C(CCC12OC(C(=O)O)C(O)(C(=O)O)C(C(=O)O)(O1)[C@H](OCCCCCCCCCCCCCC)[C@H]2O)[C@@H](OC(C)=O)[C@H](C)Cc1ccccc1 (some centres undefined)
Relative activity [2]: 6 | inhibition in vivo at 40 mg/kg [6]: 0%

ED50 [8]: < 12 mg/kg | IC50 [4]: 22 nM | Relative activity [10]: 0.004
SMILES: C=C(CCC12OC(C(=O)O)C(O)(C(=O)O)C(C(=O)O)(O1)[C@H](OC)[C@H]2O)[C@@H](OC(C)=O)[C@H](C)Cc1ccccc1 (some centres undefined)
inhibition in vivo at 12 mg/kg [7]: 73%

IC50 [1]: 2400 nM
SMILES: C=C(CCC12OC(C(=O)O)C(O)(C(=O)O)C(C(=O)O)(O1)[C@H](OC(=O)OCCCCCCCCCC)[C@H]2O)[C@@H](OC(C)=O)[C@H](C)Cc1ccccc1 (some centres undefined)
MFC [11]: 2 µg/mL (≈ 2.77 µM) | MFC [12]: 2 µg/mL (≈ 2.77 µM) | MFC [13]: 8 µg/mL (≈ 11.1 µM) | MFC [14]: 16 µg/mL (≈ 22.1 µM) | MFC [15]: 2 µg/mL (≈ 2.77 µM) | MFC [16]: 8 µg/mL (≈ 11.1 µM) | MFC [17]: 0.25 µg/mL (≈ 0.346 µM) | inhibition in vivo at 24 mg/kg [3]: 28% | MFC [19]: < 0.06 µg/mL

IC50 [4]: 0.37 nM | Relative activity [10]: 1.38
SMILES: CC(=O)OC(CCCC12OC(C(=O)O)C(O)(C(=O)O)C(C(=O)O)(O1)[C@H](OC(=O)CC/C=C/C(C)CCCc1ccccc1)[C@H]2O)C(C)Cc1ccccc1 (some centres undefined)
inhibition in vivo at 40 mg/kg [6]: 20%

IC50 [1]: 1600 nM | IC50 [4]: 0.12 nM | Relative activity [5]: 2.5 | Relative activity [18]: 9.26
SMILES: C=C(CCC12OC(C(=O)O)C(O)(C(=O)O)C(C(=O)O)(O1)[C@H](OCCCCCCCCCCCC)[C@H]2O)[C@@H](OC(C)=O)[C@H](C)Cc1ccccc1 (some centres undefined)
MFC [11]: 0.5 µg/mL (≈ 0.707 µM) | MFC [12]: 8 µg/mL (≈ 11.3 µM) | MFC [13]: 4 µg/mL (≈ 5.66 µM) | MFC [14]: 32 µg/mL (≈ 45.3 µM) | MFC [15]: 64 µg/mL (≈ 90.5 µM) | MFC [16]: 0.5 µg/mL (≈ 0.707 µM) | MFC [17]: 0.12 µg/mL (≈ 0.17 µM) | Relative activity [2]: 5.62 | inhibition in vivo at 40 mg/kg [6]: 26% | MFC [19]: 1 µg/mL (≈ 1.41 µM)
